Hits are enriched below; roughly 1.4% of the tested compounds scored in any of these assays.
TNAP inh noacc: human TNAP enzyme inhibitors, primary screen, biochemical, luminescent, no phosphate acceptor, uHTS; Alkaline phosphatase, tissue-nonspecific isozyme (Homo sapiens), P05186; purified TNAP, CDP-star luminescence, 30 min; inhibition, % at 20 µM; actives 0.26% (n = 200,000); AID 1012, 2008;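 active = tissue-nonspecific alkaline phosphatase inhibition above about 50% at 20 µM in the single-dose screen, limit read from the data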;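 also: 0% = DMSO negative control and 100% = EDTA positive control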
CHT allo act: CHT positive allosteric modulators, primary screen, cell-based, membrane potential dye, choline EC20; AID 488977, 2010; B-score at 10 µM; CHT-expressing cells; hits give high values; LV-AA mutant CHT in HEK293 cells; actives 0.49% (n = 310,000);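 active = initial fluorescence not abnormally high and integrated response B-score, plate-corrected, over 3 SD above library mean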
Target sequence (Q9GZV3 whole entry, looked up): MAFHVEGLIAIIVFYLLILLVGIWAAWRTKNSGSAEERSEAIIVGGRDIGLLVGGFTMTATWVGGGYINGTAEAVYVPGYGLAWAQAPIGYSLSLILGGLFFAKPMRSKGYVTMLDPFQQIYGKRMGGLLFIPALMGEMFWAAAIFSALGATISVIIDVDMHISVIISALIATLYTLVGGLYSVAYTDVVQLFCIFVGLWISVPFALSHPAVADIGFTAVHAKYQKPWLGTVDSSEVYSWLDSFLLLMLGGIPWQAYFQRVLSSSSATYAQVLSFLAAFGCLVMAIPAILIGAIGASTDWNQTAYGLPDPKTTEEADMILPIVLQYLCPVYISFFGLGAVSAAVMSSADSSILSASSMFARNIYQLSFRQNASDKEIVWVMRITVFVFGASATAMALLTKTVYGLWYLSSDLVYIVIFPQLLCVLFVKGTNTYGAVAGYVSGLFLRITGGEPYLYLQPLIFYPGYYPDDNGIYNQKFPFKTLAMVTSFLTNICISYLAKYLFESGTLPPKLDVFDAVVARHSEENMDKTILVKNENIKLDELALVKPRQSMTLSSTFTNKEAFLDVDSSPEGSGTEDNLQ
TNAP act hi DEA: TNAP activators at high phosphate acceptor level, primary screen, biochemical, luminescence, uHTS | purified TNAP, CDP-star luminescence, 1 M DEA, 30 min; hits give high values; 0 = EDTA background, 1 = DMSO-only activity | activation factor at 20 µM | 200,000 tested, under 10 active;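 active = activation factor at least 2 at 20 µM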
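Dosing: 20 µM single point. System: human TNAP. Amount: TNAP 1/800 final. Incubation: 30 min, room temperature. Read-out: TNAP activation factor scaled between EDTA and DMSO control wells. Signal: luminescence from CDP-star hydrolysis. Medium: 1 M DEA, pH 9.8, Mg2+, Zn2+. Control set: EDTA negative control, DMSO positive control.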
CHT block: inhibitors of human choline transporter CHT. High affinity choline transporter 1 (Homo sapiens), Q9GZV3. CHT-expressing cells, membrane potential dye, choline response; hits give low values. B-score at 10 µM. actives 0.86% (n = 310,000). AID 488975, 2010;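 active = B-score over 3 SD under the library average, and starting fluorescence ratio not unusually high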;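 also: choline stimulus applied at its EC90 after an EC20 pre-addition; B-score computed on integrated fluorescence ratio after choline addition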
ABCB6 inh 2: ABCB6 transporter inhibitors, primary screen, K562-ABCB6 cells, flow cytometry, MLPCN library; ATP-binding cassette sub-family B member 6 (Homo sapiens), Q9NP58; K562-ABCB6 porphyrin accumulation, 1 h; hits give low values; fluorescence ratio to DMSO, % at 10 µM; actives 0.19% (n = 360,000);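 active = fluorescence ratio to DMSO below 75%, the collection mean minus 3 SD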;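 also: signal is porphyrin accumulated inside mitochondria; 100% equals median channel fluorescence of DMSO control wells; lower ratio means ABCB6 inhibition with less porphyrin fluorescence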
TNAP inh hiacc: human TNAP enzyme inhibitors, primary screen, biochemical, luminescent, high phosphate acceptor level, uHTS; Alkaline phosphatase, tissue-nonspecific isozyme (Homo sapiens), P05186; purified TNAP, CDP-star luminescence, 1 M DEA; inhibition, % at 20 µM; actives 0.03% (n = 200,000); AID 1135, 2008;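 active = over 50% inhibition of tissue-nonspecific alkaline phosphatase at 20 µM in the single-dose screen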;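 also: plate controls were DMSO wells for no effect and EDTA-quenched wells as full inhibition for full effect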
CHT act confirm: CHT activators, confirmation, cell-based, membrane potential dye, duplicate; AID 504833, 2011; shares compounds with CHT allo act; CHT-expressing cells, membrane potential dye fluorescence (FDSS); % of choline EC20–EC90 response window; HEK293 expressing CHT LV-AA mutant; choline added at its EC20; actives 91% (n = 2,500); activation, % at 10 µM;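 active = primary screen active, with duplicate mean activation above negative control mean plus 3 SD, cut at about 11% in these data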
HEK293 MP dye: membrane potential response in parental HEK293 cells, counter-screen for CHT activator project, cell-based, membrane potential dye; AID 623908, 2012; membrane potential dye fluorescence (FDSS); measured after EC20 choline addition; ratio readout change at 10 µM, hits read low; actives 62% (n = 2,500); shares compounds with CHT allo act;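 active = duplicate-averaged ratio beyond 3 SD from buffer wells, up or down, though filed actives are nearly all decreases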
Starred values were filed as active, the others as inactive; i = inactive; nt = no result shown.

SMILES | TNAP inh noacc | CHT allo act | TNAP act hi DEA | CHT block | ABCB6 inh 2 | TNAP inh hiacc | CHT act confirm | HEK293 MP dye
CC1(C(=O)NS(=O)(=O)C2CC2)CCN(C(=O)COCc2ccccc2)C1 (configuration not stated) | nt | nt | nt | nt | 95 | nt | nt | nt
COc1cccc(Cl)c1NC(=O)N1CCN(c2cc(C)nc3ccccc23)CC1 | nt | 6.7* | nt | i | 101 | nt | 42* | -50*
COc1cc(C)c(NC(=O)COc2ccc3c(c2)CCC3)cc1OC | nt | nt | nt | nt | 92 | nt | nt | nt
CCc1nc2c(OCCn3cccc3)cccn2c1N(C)C(=O)C1CC1 | nt | nt | nt | nt | 99 | nt | nt | nt
Cc1ccc(-c2nnc3ccc(SCC(=O)Nc4cc(C)on4)nn23)cc1 | -20 | i | 1.1 | i | 97 | -5 | nt | nt
Cc1c(O)c(CN2CCCC2)cc2c1oc(=O)c1ccccc12 | -9 | i | 1 | i | 99 | -4 | nt | nt
CS(=O)(=O)c1[nH]nc(-c2cccc(Cl)c2)c1C#N | nt | i | nt | i | 93 | nt | nt | nt
CC(C)C(=O)N1CCN(c2ccccc2NC(=O)c2ccc([N+](=O)[O-])o2)CC1 | nt | 11* | nt | i | 99 | nt | 39* | i
Nc1nonc1C(=O)NCCNCc1ccccc1OCc1ccccc1F | -2 | 6.3* | 1 | i | 96 | -3 | 16* | i
CCCCCC(=O)Nc1ccccc1N1CCOCC1 | -5 | i | 1 | i | 98 | -1 | nt | nt
Cc1c2c(n3c(nc4ccccc43)c1C#N)N(CCN(C)C)CC2 | -22 | 7.1* | 1.1 | i | 101 | -12 | 42* | -70*
Cn1ncc([N+](=O)[O-])c1C(=O)Nc1nc2ccccc2n1CCN1CCCCC1 | -5 | i | 1 | i | 103 | -2 | nt | nt
Brc1ccc2nc(-c3cccs3)c(NCC3CCCO3)n2c1 (configuration not stated) | -6 | 6.7* | 1.1 | i | 100 | -6 | 10 | i
Cc1ccc(Nc2nc(-c3c(C)nc4ncccn34)cs2)cc1 | -2 | 6.7* | 1 | i | 94 | 2 | 29* | i
COC(=O)Cn1c2c(c3cc(C)ccc31)CCCC2 | -11 | i | 1 | i | 92 | -3 | nt | nt
N#C/C(=N\Nc1c(Cl)cccc1Cl)C(=O)NN | -3 | 12* | 1 | i | 100 | 0 | 19* | -40*
O=C(CCS(=O)(=O)c1cccc2nonc12)NCc1ccc(Cl)cc1 | -1 | i | 1 | i | 89 | 3 | nt | nt
O=C(NCc1ccc(F)cc1)c1cc(C2CCCCN2S(=O)(=O)c2ccc(F)cc2F)on1 (configuration not stated) | nt | nt | nt | nt | 103 | nt | nt | nt
Nc1c(Cl)ncnc1N1CCCC1 | -10 | i | 1.1 | i | 95 | -6 | nt | nt
O=C(NCC(c1ccco1)N1CCc2ccccc2C1)c1ccc(Cl)cc1 (configuration not stated) | nt | i | nt | i | 96 | nt | 11* | i
Cc1ccc2nc(N=C(N)N)nc(C)c2c1 | -9 | i | 1 | i | 104 | -4 | 56* | -55*
O=C(Cc1cccs1)N(Cc1ccco1)C1(C(=O)NC2CCCC2)CCCCC1 | -12 | 10* | 1 | i | 95 | -4 | 41* | i
Cc1ccc(-c2nc3ncccn3c2Nc2ccccc2C)o1 | -14 | i | 1 | i | 103 | 3 | 40* | -43*
Cc1cc(C)nc(SCC(=O)Nc2ccc(S(=O)(=O)N3CCCCC3)cc2)n1 | -3 | i | 1 | i | 88 | -1 | nt | nt
O=C(O)c1ccc2c(c1)C(=O)N(c1cc([N+](=O)[O-])ccn1)C2=O | nt | i | nt | i | 94 | nt | nt | nt
SMILES | TNAP inh noacc | CHT allo act | TNAP act hi DEA | CHT block | ABCB6 inh 2 | TNAP inh hiacc | CHT act confirm | HEK293 MP dye
COc1cc(CNC[C@H]2O[C@@H](n3ccc(N)nc3=O)[C@H](O)[C@@H]2O)ccc1OCc1ccc(C)cc1 | nt | nt | nt | nt | 99 | nt | nt | nt
CCSc1nnc(NC(=O)CCNC(=O)c2ccccc2Cl)s1 | nt | nt | nt | nt | 89 | nt | nt | nt
CCCCN(C)C(=O)CCC(=O)Nc1ccc2nc(N3CCOCC3)cc(C)c2c1 | 7 | 7.7* | 0.9 | i | 94 | 5 | 48* | -34*
Oc1ccc(-c2nc3cnccn3c2Nc2ccc3c(c2)OCCO3)cc1 | -13 | 8.3* | 1 | i | 98 | 0 | 6 | i
COc1cccc(N2CCc3c(C)nc4ccc(Cl)cc4c32)c1 | nt | i | nt | i | 100 | nt | 42* | -29*
CSc1ccccc1C(=O)N(C)C(c1ccccc1)c1ccccc1 | nt | i | nt | i | 100 | nt | 45* | i
COCC(=O)n1nc(NCc2ccc(OC)cc2)nc1NCc1ccc(OC)cc1 | -5 | i | 1 | i | 94 | -2 | 10* | i
C#CC[N+]1(CC#Cc2ccccc2)CCCC1 | -9 | i | 1 | i | 101 | -1 | nt | nt
COc1ccc2c(c1)CCCN2C(N)=Nc1ccc(Cl)cc1 | nt | 6.3* | nt | i | 100 | nt | 16* | i
O=C(NC1CC2CCCC(C1)N2Cc1ccc(F)cc1)c1ccc(F)cc1 (configuration not stated) | nt | i | nt | i | 105 | nt | nt | nt
NC(=O)CSc1nnc(-c2ccc(O)cc2)n1Cc1ccco1 | -5 | i | 1 | i | 95 | -3 | nt | nt
Cc1ccc(-n2nc3c(=O)n(C(C)C(=O)NCc4ccc(Cl)cc4)nc(C)c3c2C)cc1 (configuration not stated) | nt | i | nt | i | 98 | nt | nt | nt

Compound activity (PubChem BioAssay)
